RGS4 pot = potentiators or activators of RGS4; HEK293 M3R/inducible RGS4, carbachol calcium flux Fluo4; hits give low values; hit rate 0.92% among 310,000; B-score at 10 µM;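 active means B-score of the integrated calcium signal more than 4 SD below the library mean, with starting fluorescence not abnormally high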;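 further: negative B-score means reduced calcium response which marks RGS4 activation or potentiation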
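System: HEK293 FlpIn-TREx cells, stable M3R, doxycycline-inducible RGS4. Timing: overnight RGS4 induction, 30 min dye load 37 °C, 20 min compound RT. Also added: carbachol, ECmax concentration. Measured by: Fluo4 fluorescence kinetic imaging of calcium. Evaluation: integrated calcium ratio converted to B score.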
MrgX1 allo act = allosterically activates human MrgX1 receptor signaling; MrgX1-HEK293, Fluo-4 calcium flux, FDSS; hits give high values; hit rate 0.63% among 310,000; Q96LB2; B-score at 10 µM;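 active means plate-corrected calcium response at least 3 library SD above typical, normal starting fluorescence, not activating the receptor alone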;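 further: compound read alongside a low EC10 to EC30 dose of BAM8-22 agonist; peak minus trough fluorescence over baseline measured at the second addition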
Target sequence (Q96LB2 whole entry, looked up): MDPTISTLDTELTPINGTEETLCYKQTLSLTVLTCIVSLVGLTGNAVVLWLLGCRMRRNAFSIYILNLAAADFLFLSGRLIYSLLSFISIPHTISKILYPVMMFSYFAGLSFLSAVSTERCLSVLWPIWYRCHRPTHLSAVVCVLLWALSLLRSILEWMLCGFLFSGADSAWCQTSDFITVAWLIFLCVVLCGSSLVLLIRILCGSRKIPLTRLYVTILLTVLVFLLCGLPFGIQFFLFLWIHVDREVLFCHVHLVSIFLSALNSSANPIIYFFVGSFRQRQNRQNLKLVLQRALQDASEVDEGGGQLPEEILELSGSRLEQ
MrgX1 antag = human MrgX1 receptor antagonism, primary screen; MRGX1-HEK293 calcium flux, Fluo-4, BAM8-22 antagonism; hits give low values; B-score at 10 µM; hit rate 1.3% among 310,000; AID 588676;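 active means calcium-response B-score plate-corrected more than 3 library SD below zero, starting fluorescence within 5 deviations, no agonist response on first addition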;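 further: peak minus trough fluorescence over baseline after final BAM8-22 challenge near maximal dose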
MrgX1 ag = human MrgX1 receptor agonism, primary screen; Q96LB2; MrgX1-HEK293 cells, Fluo-4 calcium fluorescence, agonist mode; hits give high values; B-score at 10 µM; hit rate 0.44% among 310,000; AID 588627;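 active means calcium response B-score plate-corrected fluorescence ratio at least 3 library SD, with starting fluorescence B-score inside 5 SD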
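times = overnight plating, then 30 min 37 °C plus 30 min room-temperature dye loading | assay system = stable human MrgX1 HEK293 cell line | input = fifteen thousand cells per well | signal = kinetic calcium dye fluorescence, Fluo-4 NW | dosing = compound delivered in addition one of three | read-out = B-scored fluorescence response ratio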
RGS4 inh = human RGS4 inhibition; HEK293 M3R/RGS4 inducible, Fluo-4 calcium flux; hits give high values; triggered by carbachol at its EC20; B-score at 10 µM; hit rate 0.45% among 310,000; AID 463165;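 active means B-score, a plate-corrected calcium signal, over three deviations above library mean, with baseline fluorescence within five deviations of library mean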;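 further: RGS4 expression induced by doxycycline in cells with stable M3 receptor; B-score is computed from the integrated fluorescence ratio over baseline after carbachol; higher B-score means a larger calcium signal and so more RGS4 inhibition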
Target sequence (P49798 whole entry, looked up): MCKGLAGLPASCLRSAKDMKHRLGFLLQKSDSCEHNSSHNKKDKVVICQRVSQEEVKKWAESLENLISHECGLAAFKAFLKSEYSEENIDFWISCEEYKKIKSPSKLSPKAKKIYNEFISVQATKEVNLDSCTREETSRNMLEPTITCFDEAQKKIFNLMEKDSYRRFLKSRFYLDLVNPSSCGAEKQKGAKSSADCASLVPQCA
Hits are given with their value; i = inactive; nt = not tested or not shown; ! = a repeat was not active. This is a sample that favours compounds with a hit; in the whole collection about 3.5% have one here.

SMILES	RGS4 pot	MrgX1 allo act	MrgX1 antag	MrgX1 ag	RGS4 inh
Cc1ccc(C(=O)Nc2ccc(S(=O)(=O)N3CCc4ccccc4C3)cc2)o1	i	i	i	i	i
NC(N)=NC(=S)Nc1ccc(Cl)cc1	i	i	i	i	i
CCOC(=O)C1=C(COCCN)NC(C)=C(C(=O)OC)C1c1ccccc1Cl (stereo not drawn)	i	i	i	27!	i
C#CCOCCOCCOCCNc1nc(N2CCN(C(=O)CCCCCCCCCCNC(=O)[C@H]([C@@H](C)CC)n3cc(CCCCCN)nn3)CC2)nc(N2CCN(C(=O)CCCCCCCCCCNC(=O)[C@H](CO)n3cc(CCCCCN)nn3)CC2)n1	nt	i	i	108	nt
COc1ccccc1CCC(=O)OCC(=O)Nc1cccc(S(=O)(=O)N2CCCCC2)c1	i	i	-4.7	i	i
COC(=O)C1=C(C)N=C2SCCC(=O)N2C1/C=C/c1ccccc1 (stereo not drawn)	-7.4	i	i	i	i
CCC(NC(=O)OCc1ccccc1)C(=O)Oc1ccc2ccc(=O)oc2c1 (stereo not drawn)	i	i	i	i	i
CN(Cc1ccccc1)C(=O)COC(=O)C1CCN(S(=O)(=O)c2cccs2)CC1	i	i	i	i	i
C#CC[N+]1(CC#Cc2cccc(C)c2)CCCCC1	i	i	i	i	i
Cc1ccc(OCc2n[nH]c(=S)n2-c2ccc(Cl)cc2)cc1	i	i	i	i	i
Cc1cc(O)c2c(-c3ccccc3)cc(=O)oc2c1	nt	i	i	43.6	nt
CCN(CC)CC#CCOC(=O)C(O)(c1ccccc1)C1CCCCC1 (stereo not drawn)	-7	i	i	i	i
CC(=O)Nc1ccc(N2CCN(c3ccc(C(F)(F)F)cn3)CC2)nc1	i	i	i	i	i
CC1CC1C(=O)OCC(=O)NNC(=O)COc1ccc(Br)cc1 (stereo not drawn)	i	i	-6.5	i	i
Cc1ccc(-c2cn3nc(-c4ccccc4)c(-c4ccccc4)nc3n2)cc1	-7	i	i	i	i
CCCCC(=O)NC(=S)NNC(=O)CCc1ccccc1	i	i	i	49.2	i
OCC[C@@H]1C[C@H](O)[C@@H](O)[C@]2(Cc3ccccc3O2)O1	i	i	i	i	i
O=C(NCC(c1cccnc1)N1CCN(c2ccc(F)cc2)CC1)c1ccccc1 (stereo not drawn)	i	i	i	i	i
CC(=O)N1CCOCCOCCN(C(C)=O)CCOCC1	i	i	i	i	i
CN(C(=O)COC(=O)c1cccc(S(=O)(=O)N2CCOCC2)c1)C1CCS(=O)(=O)C1 (stereo not drawn)	i	i	-5.4	i	i
COc1ccc(OC)c(CCNC(=O)c2ccc3c(=O)[nH]c4c(C(=O)NC(C)C)sc(=S)n4c3c2)c1	-8.8	i	-8	i	i
Nc1nc(N2CCN(c3ccc(Cl)cc3)CC2)n[nH]1	i	i	i	i	i
CCCCn1c(N)c(N(CC(C)C)C(=O)C2=NN(c3cc(C)ccc3C)C(=O)CC2)c(=O)[nH]c1=O	i	i	i	i	i
CC(OCCN1CCCC1)(c1ccc(F)cc1)c1ccc(F)cc1	-7.5	i	i	i	i
O=C1NC(=S)N/C1=C/c1cccc2ccccc12	i	i	i	i	i
SMILES	RGS4 pot	MrgX1 allo act	MrgX1 antag	MrgX1 ag	RGS4 inh
CCCc1cc(=O)oc2cc(OC(=O)CN3C(=O)NC4(CCCC4)C3=O)ccc12	i	i	-8.6	i	i
Cc1cc(C=C2C(=O)c3ccccc3C2=O)c(C)n1-c1cccc(C(=O)O)c1	i	10	i	i	i
COc1ccc(CNC(=O)COc2ccc(S(=O)(=O)N3CCCCC3)cc2Cl)cc1	-7.06	i	i	i	i
COc1cccc(NC(=O)CC(=O)c2ccccc2)c1	i	i	i	i	i
Nc1ccc(-c2nc3ccccc3[nH]2)cc1	i	i	i	i	i
CCCCCCCC(=O)NNC(=O)Cc1ccccc1	i	i	-6.9	i	i
O=C1CC(=Nc2ccccc2)NN1c1ccccc1	i	7.4	i	i	i
CC1=NNC(=O)C1C(c1cccc(O)c1)C(C#N)C#N (stereo not drawn)	i	i	i	i	i
COc1ccccc1NC(=O)c1csc2c1CCCC2	i	i	i	i	i
CC1=CC(=C(C#N)c2nc3ccccc3s2)C=C(C)N1Cc1ccco1	-7.6	i	i	i	i
COc1ccc(/C=C(\C#N)C(=O)c2c(C)[nH]c3ccccc23)cc1OC	i	i	i	32	i
CC(=O)Nc1ccc(-c2csc(Nc3ccc(Cl)cn3)n2)cc1	i	7.16	i	i	i
COc1ccc(C(=O)C/C(=C\C(=O)c2ccc(C)cc2)c2ccccc2)cc1	-7.1	i	-5.6	i	i
N#C/C(=C\c1cccnc1)C(=O)Nc1ccc(S(N)(=O)=O)cc1	i	i	i	i	i
O=C(N/N=C/c1ccc([N+](=O)[O-])s1)c1ccccc1Br	i	i	-5.3	i	i
COc1ccccc1-n1c(=O)c(C#N)c(-c2ccc([N+](=O)[O-])cc2)c2cc(C(=O)c3ccccc3O)cnc21	i	i	i	i	i
O=C(CSc1ccc(F)cc1)Nc1ccccc1N1CCOCC1	i	i	i	i	i
O=S(=O)(c1cc(Cl)ccc1Cl)N1CC2CCCN2c2ccc(C(F)(F)F)cc21 (stereo not drawn)	-7.1	i	i	i	i
CCOC(=O)C1CCCN(C(=O)c2cn(-c3ccccc3)nc2-c2cccnc2)C1 (stereo not drawn)	i	i	i	i	i
CC1Cc2ccccc2N1C(=O)c1ccc(N2CCCC2)c([N+](=O)[O-])c1 (stereo not drawn)	i	i	i	i	i
COc1ccc(NC2CCCN(C(=O)CCC(=O)c3ccc(F)cc3)C2)cc1 (stereo not drawn)	i	i	i	i	i
Cc1cc(S(=O)(=O)N2CCCCC2)ccc1OCC(=O)Nc1ccccc1	i	i	i	i	i
COc1cc(NC(=O)CN(c2ccc(C)cc2)S(=O)(=O)c2c(C)noc2C)cc(OC)c1	i	i	i	i	i
Cn1c(Cc2cccc3ccccc23)nnc1SCc1ccc([N+](=O)[O-])cc1	i	i	-8.6	i	i
CC[n+]1c(/C=C/N(C)c2ccccc2)oc2ccc(F)cc21	i	i	-4.7	i	i
SMILES	RGS4 pot	MrgX1 allo act	MrgX1 antag	MrgX1 ag	RGS4 inh
CCCn1nc(C(=O)NNC(=O)CSC(C)C(=O)Nc2cc(C)on2)c2ccccc2c1=O (stereo not drawn)	i	i	i	i	i
CCS(=O)(=O)C1=NN2C(=N)/C(=C\c3ccc(OC(=O)c4ccco4)c(OC)c3)C(=O)N=C2S1	i	i	i	i	i
CCOC(=O)CCNC(=O)N1CCCC(N(C)CCc2ccc(OC)c(OC)c2)C1 (stereo not drawn)	i	i	i	i	i
C=CCOc1ccc(/C=C2\SC(=Nc3cccnc3)NC2=O)cc1	i	i	-4.9	i	i
CCCNC(=O)OC[C@H]1O[C@H](CCO/N=C(\C)CCN2CCc3nc(-c4ccccc4)c(-c4ccccc4)cc3C2)C=C[C@@H]1Oc1ccc(OC)cc1	-8.08	i	i	i	i
O=C(COc1ccccc1)Nc1nnc(-c2ccc(F)cc2)o1	i	i	i	i	i
COC(=O)c1ccccc1CON1C(=O)C(C)(C)N(OCc2ccccc2C(=O)OC)C(=O)C1(C)C	i	i	-8.1	i	i

Compound activity: PubChem BioAssay, Johns Hopkins Ion Channel Center
